# Assay outcomes as filed in PubChem BioAssay.
# COUP-TFII inh – inhibitors of human COUP-TFII (NR2F2); P24468; HEK293T NGFI-A luciferase reporter, luminescence; inhibition, % at 8.6 µM; actives 0.7% (n = 370,000);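 active = inhibition above a per-plate cutoff, mean inhibition of test wells between control levels plus 3 SD, cut at about 38% in these data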;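 note: cells cotransfected with COUP-TFII expression vector driving the NGFI-A reporter; 0% = median of COUP-TF2 test wells and 100% = reporter-only cells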
# NR2E3 ag-1 – agonists of human nuclear receptor NR2E3; Q9Y5X4; GST-NR2E3/biotin-RetCOR TR-FRET, 1536-well; inhibition of corepressor binding, % at 4.78 µM; actives 0.12% (n = 320,000); AID 2300;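 active = percent inhibition above the cutoff of mean plus 3 SD of all tested compounds, set per screening campaign, cut at about 20% in these data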;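 note: 0% = DMSO wells and 100% = biotin wells as full block of FRET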
#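 Material – GST-tagged NR2E3 plus biotinylated RetCOR corepressor · Quantity – NR2E3 fusion 1.35 nM · Times – 5 h incubation at 4 °C · Medium – pH 7.5 Tris-based buffer · Technique – TR-FRET, Eu(K)-anti-GST donor, streptavidin-D2 acceptor, ex 340, em 617/671 nm · Benchmarks – high control biotin, low control 0.6% DMSO · Format – 1536-well plates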
# CHT PAM – allosteric activators of human choline transporter CHT | Q9GZV3 | CHT-expressing cells, membrane potential dye, choline EC20; active compounds read high; LV-AA mutant CHT in HEK293 cells | B-score at 10 µM | actives 0.49% (n = 310,000);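 active = initial fluorescence not abnormally high and integrated response B-score, plate-corrected, over 3 SD above library mean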
# CHT inh – inhibitors of human choline transporter CHT; Q9GZV3; CHT-expressing cells, membrane potential dye, choline response; active compounds read low; B-score at 10 µM; actives 0.86% (n = 310,000);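 active = B-score over 3 SD under the library average, and starting fluorescence ratio not unusually high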;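 note: choline stimulus applied at its EC90 after an EC20 pre-addition; B-score computed on integrated fluorescence ratio after choline addition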
# GalR3 antagonist – blocks the human galanin receptor 3 | inhibition, % at 3 µM | HEK293 GalR3-CNG cAMP membrane potential fluorescence; galR3 body fused to GalR1 C-terminus | O60755 | actives 0.44% (n = 360,000);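 active = inhibition above the screen-wide average plus 3 SD, cut at about 13% in these data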;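 note: forskolin and galanin both at EC90 stimulate the cells; cAMP rise reported by CNG channel membrane potential dye signal; 0% = forskolin plus galanin with DMSO and 100% = forskolin alone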
# Target sequence (O60755 1-299 limits assumed): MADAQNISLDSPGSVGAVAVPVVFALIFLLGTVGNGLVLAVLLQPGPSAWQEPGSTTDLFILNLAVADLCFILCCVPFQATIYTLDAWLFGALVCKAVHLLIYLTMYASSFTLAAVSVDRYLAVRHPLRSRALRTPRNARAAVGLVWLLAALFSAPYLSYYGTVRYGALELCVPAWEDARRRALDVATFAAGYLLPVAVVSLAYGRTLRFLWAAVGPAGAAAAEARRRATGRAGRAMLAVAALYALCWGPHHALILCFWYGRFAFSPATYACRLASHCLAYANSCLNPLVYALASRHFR
# NR2E3 ag-2 – human photoreceptor-specific nuclear receptor agonism; inhibition of corepressor binding, % at 3.98 µM; AID 602229; actives 0.35% (n = 360,000); CHO-S Gal4-NCOR/VP16-NR2E3 two-hybrid, luciferase; Q9Y5X4;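 active = inhibition above the mean of all tested compounds plus 3 SD, cut at about 70% in these data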;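 note: 0% = DMSO with NR2E3 transfected cells and 100% = cells lacking NR2E3 construct; higher means lower luciferase signal from less NR2E3 corepressor binding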
# NR2E3 ag conf – NR2E3 agonism confirmed in two-hybrid assay; shares compounds with NR2E3 ag-2; CHO-S mammalian two-hybrid NR2E3-NCOR, luciferase luminescence; inhibition, % at 3.98 µM; actives 51% (n = 2,300); AID 624378;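 active = average inhibition above a cutoff equal to the mean inhibition of all tested compounds plus one SD, cut at about 70% in these data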;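 note: 0% = DMSO in NR2E3 cells and 100% = DMSO in cells lacking NR2E3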
# GAL4-VP16 luc – reduces GAL4-VP16 reporter signal in NR2E3 counterscreen; actives 29% (n = 2,300); inhibition, % at 3.98 µM; CHO-S GAL4-VP16 luciferase reporter, luminescence; AID 624379; shares compounds with NR2E3 ag-2;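 active = mean inhibition above a cutoff equal to the average over all tested compounds plus one standard deviation, cut at about 70% in these data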;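 note: luciferase from a UAS reporter driven by GAL4-VP16 transactivation; 0% = DMSO with VP16-transfected cells and 100% = DMSO with cells lacking VP16; higher means less reporter light so more repression of VP16 activity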
# * = called active by the depositor; i = inactive; nt = no result shown. This is a sample that favours compounds with a hit; in the whole collection about 2.3% have one here.
SMILES,COUP-TFII inh,NR2E3 ag-1,CHT PAM,CHT inh,GalR3 antagonist,NR2E3 ag-2,NR2E3 ag conf,GAL4-VP16 luc
O=C(COC(=O)Cc1ccsc1)Nc1ccc(F)cc1Cl,9.1,5.3,nt,nt,-3.3,16.1,nt,nt
O=C(CSc1ncc(-c2ccccc2)n1-c1ccccc1)NCc1ccco1,11.8,2.5,i,i,-4.5,0.8,nt,nt
CCOC(=O)C1(CCOc2ccccc2)CCN(Cc2ccc(OC)cc2)CC1,26.2,0.2,i,i,-5.6,10.0,nt,nt
CCCCn1c2c(cc(C(=O)OC)c1=O)C(=O)CCC2,-8.2,nt,nt,nt,-4.0,-31.4,nt,nt
O=C(Nc1nnc(-c2cccs2)o1)c1cc(-c2ccccc2)nc2ccccc12,-12.4,-0.1,i,i,-1.8,71.0*,98.8*,12.7
CN(C)c1nc(=NCc2cccs2)ss1,23.9,nt,nt,nt,-5.2,96.6*,23.0,-9.8
Cn1c(=O)c2c(nc(NCc3ccco3)n2C/C=C/c2ccccc2)n(C)c1=O,7.1,-1.0,i,i,0.9,50.8,87.6*,70.6
Oc1ccc(O)c(C=NNC(=S)NC2CC3CC2C2C=CCC32)c1 (stereo not given),-16.1,nt,nt,nt,-5.6,52.9,-17.6,-34.2
COc1ccc(-n2c(COc3ccc(C)cc3)nnc2SCC(=O)Nc2ccc(S(=O)(=O)Nc3cc(C)nc(C)n3)cc2)cc1,7.9,nt,nt,nt,nt,nt,nt,nt
Cc1c(Br)c([N+](=O)[O-])nn1CC(=O)NCc1ccco1,9.0,3.4,i,i,-0.5,-12.7,nt,nt
COc1ccc(-c2oc(=O)c3cc(OC)c(OC)cc3c2-c2ccc3c(c2)OCO3)cc1,-20.8,nt,nt,nt,-1.9,-3.1,nt,nt
COc1ccc2ccccc2c1C=NNC(=O)c1cc(-c2ccc(C)cc2)n[nH]1,-11.4,nt,nt,nt,nt,nt,nt,nt
Cc1ccc(-n2c(C)nc3c(cnn3-c3ccc(F)cc3)c2=O)cc1C,8.0,-0.3,i,i,-1.4,54.5,88.1*,60.0
O=S(=O)(Nc1cccc(-c2cn3cccnc3n2)c1)c1ccc(-c2ccccc2)cc1,-1.8,3.7,i,i,3.7,57.8,56.2,59.8
COc1cccc(N2CCN(C(=O)CCn3nnc4ccccc43)CC2)c1,4.4,nt,nt,nt,nt,nt,nt,nt
O=C(C1CCC1)N1CCc2cc(S(=O)(=O)N3CCCC3)ccc21,-5.9,nt,nt,nt,nt,nt,nt,nt
CC1=NN(c2ccccc2)C(=O)C1(C)C,-13.3,4.0,i,i,-1.4,10.4,nt,nt
COC(=O)c1cc(C(c2ccccc2O)C2CCC(C)(C)O2)n2ccccc12 (stereo not given),-14.3,nt,nt,nt,nt,nt,nt,nt
Cc1c(C(=O)Nc2ccc3c(c2)OCCO3)sc2nc(-c3ccccc3)cn12,32.3,1.8,i,i,-2.3,65.9,69.5,57.2
O=c1cc(C(F)(F)F)nc(SC/C=C/c2ccccc2)[nH]1,nt,1.2,i,i,nt,51.9,76.6*,29.0
CC(C)(C)c1ccc(OCC(O)CN2CCc3ccccc3C2)cc1 (stereo not given),15.2,2.6,i,i,-8.6,85.3*,-3.3,1.7
COc1ccc(NC(=O)N2CCC(N(C)CCC(C)C)CC2)cc1OC,6.8,nt,nt,nt,nt,nt,nt,nt
CN(C)c1ccc(C=Cc2nccc3ccccc23)cc1,2.9,nt,nt,nt,-2.1,-91.1,nt,nt
Cn1nnnc1Sc1ncnc2scc(-c3cccc(F)c3)c12,-69.0,3.2,nt,nt,-2.2,47.9,9.2,30.0
COc1ccc(CN(C)C(=O)C2CCCN(c3nc4ccccc4o3)C2)cc1 (stereo not given),13.7,nt,nt,nt,nt,nt,nt,nt
O=C(CCCC1=NS(=O)(=O)c2ccccc2N1)N1CCN(c2ccccc2Cl)CC1,-5.6,nt,nt,nt,nt,nt,nt,nt
O=C(CSc1nnc(NC(=O)C2CC2)s1)NCc1ccccc1,-8.3,1.8,i,i,-6.6,68.1,-24.6,-8.6
